LMPTP inh – blocks human LMPTP phosphatase; P24666; recombinant LMPTP-A, OMFP fluorogenic substrate, fluorescence intensity; inhibition, % at 20 µM; 0.22% of 360,000 active; AID 651560;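 active = compounds that cut the enzyme signal by at least half of the control window in the single-dose screen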;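 note: plate controls were DMSO wells with enzyme plus substrate for no effect and substrate without enzyme for full effect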
Target sequence (P24666 whole entry, looked up): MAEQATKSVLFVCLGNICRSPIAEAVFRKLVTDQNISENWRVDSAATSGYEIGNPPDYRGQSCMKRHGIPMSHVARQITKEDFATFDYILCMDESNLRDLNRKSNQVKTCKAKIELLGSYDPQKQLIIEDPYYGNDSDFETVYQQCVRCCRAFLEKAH
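Buffer or medium: Bis-Tris pH 6.0, DTT, detergent; Assay system: LMPTP-A enzyme; Quantity: 0.625 nM enzyme; Detection: endpoint fluorescence intensity; Times: 50 min dark incubation at room temperature; Controls: substrate-only low control, DMSO enzyme-plus-substrate high control; Doses: single 20 µM dose; Read-out: percent inhibition versus substrate-only and uninhibited controls; Reagent: 400 µM OMFP.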
SUMO1 PPI mod – alters human SUMO1 binding to SIM partners; P63165; 0.33% of 360,000 active; SUMO1 binding to a labelled peptide, TR-FRET, 1 h; inhibition, % at 20 µM; in the data active = inhibition above about 37%
DNMT1 block – DNMT1 (human) enzyme inhibition | P26358 | DNMT1 molecular beacon, Hinp1I cleavage, fluorescence | inhibition (reported as % activation of signal), % at 10 µM | 0.83% of 360,000 active | AID 588458; in the data active = inhibition above about 50%
STEP inh – blocks human striatal-enriched tyrosine phosphatase. recombinant STEP, OMFP fluorogenic substrate, fluorescence. 0.25% of 360,000 active. P54829. inhibition, % at 20 µM;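 active = inhibition at 20 µM, scaled per plate between control wells, above about 37%, limit read from the data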;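 note: 0% = DMSO with enzyme and substrate and 100% = substrate only without enzyme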
Target sequence (P54829 whole entry, looked up): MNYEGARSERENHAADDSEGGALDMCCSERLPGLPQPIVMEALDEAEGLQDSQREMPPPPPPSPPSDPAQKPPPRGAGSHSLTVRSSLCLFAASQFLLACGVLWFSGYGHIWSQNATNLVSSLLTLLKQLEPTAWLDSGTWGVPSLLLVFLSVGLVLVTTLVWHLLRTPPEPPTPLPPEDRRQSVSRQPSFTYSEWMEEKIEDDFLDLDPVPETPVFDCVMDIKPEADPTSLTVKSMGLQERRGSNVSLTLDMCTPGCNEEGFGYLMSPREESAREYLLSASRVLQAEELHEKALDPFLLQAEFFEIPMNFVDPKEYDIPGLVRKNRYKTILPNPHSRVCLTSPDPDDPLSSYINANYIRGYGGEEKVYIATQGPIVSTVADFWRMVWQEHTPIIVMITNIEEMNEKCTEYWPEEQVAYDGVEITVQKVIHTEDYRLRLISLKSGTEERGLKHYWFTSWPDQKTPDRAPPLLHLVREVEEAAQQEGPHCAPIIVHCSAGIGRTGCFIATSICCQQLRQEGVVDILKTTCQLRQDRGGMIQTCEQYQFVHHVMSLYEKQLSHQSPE
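Material: STEP (striatal-enriched tyrosine phosphatase) enzyme, cell-free; Compound dosing: 20 µM single dose in 1% DMSO; Technique: fluorescence read at 480 nm ex / 540 nm em; Times: reaction 20 min, ambient temperature; Medium: 50 mM Bis-Tris pH 6.0 with 2.5 mM DTT and 0.005% Tween 20; Also added: OMFP at 25 µM.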
Scp-1 inhibitor – blocks human Scp-1 phosphatase activity; Recombinant Scp1, phosphopeptide, malachite green phosphate absorbance; inhibition, % at 20 µM; AID 493091; 0.88% of 340,000 active;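 active = inhibition above about 50% at 20 µM, limit read from the data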;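 note: plate controls were DMSO wells with enzyme for no effect and wells lacking enzyme for full effect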
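Material – SCP-1 phosphatase catalytic domain, residues 76-261 · Buffer or medium – Acidic Tris acetate buffer with magnesium and detergent · Also added – Phospho 17-mer peptide substrate · Compound – single 20 µM dose, 1% DMSO · Times – 45 min room-temperature reaction, 5 min colour, 30 min stabiliser · Technique – Phosphate-binding colour reagent, absorbance read at 630 nm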
CSN inh – CSN deneddylation inhibition; Q92905; Purified CSN, SCF-Nedd8-OG deneddylation, fluorescence polarization; inhibition, % at 12.5 µM; 0.38% of 360,000 active; AID 651999;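 active = pattern-corrected inhibition above about 35%, with an unprinted fluorescence ratio check between 0.5 and 1.5, limit read from the data, passing the limit was not always enough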;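 note: 0% = enzyme with substrate and 100% = substrate without enzyme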
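Schedule: reaction 90 min, room temperature / Assay system: HEK293T-derived human Csn5 enzyme / Input: Csn5 at 0.24 nM final / Measure: inhibition of Csn5 cleavage, % / Control set: substrate-only high control, full reaction low control / Technique: fluorescence polarization of the substrate / Buffer or medium: Tris/NaCl/DTT buffer, pH 7.5 / Reagent: SCFSkp2-Nedd8OG substrate at 10 nM final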
STEP conf – confirmation of human STEP phosphatase inhibitors | shares compounds with STEP inh | recombinant STEP, OMFP fluorogenic substrate, fluorescence | inhibition, % at 20 µM | 32% of 520 active | AID 623866; call rule not given here;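 note: 0% = enzyme with substrate plus DMSO and 100% = substrate without enzyme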
* marks the source's active call; other numbers are inactive results; nt = no result given; + = active, no number. In the library only some 1.9% were active in any assay of this set; here they are far more common.

SMILES | LMPTP inh | SUMO1 PPI mod | DNMT1 block | STEP inh | Scp-1 inhibitor | CSN inh | STEP conf
Cc1c(CCC(=O)O)c(=O)oc2cc3occ(-c4ccc(Cl)cc4)c3cc12 | 12 | 24 | 3 | 5 | -12 | 7 | nt
COc1cccc(S(=O)(=O)NCc2ccc(C(=O)N3CCN(C)CC3)cc2)c1 | -1 | 9 | -1 | -2 | -2 | 0 | nt
O=C1Nc2ccccc2C1=O | 1 | -32 | -5 | -3 | 4 | 5 | nt
O=S(=O)(Nc1ccc(Cl)cc1)c1ccc(N2CCOCC2)c(NC(=S)NCCN2CCOCC2)c1 | 0 | 0 | 8 | 92* | 15 | -6 | 71*
CC(C)OCCCNC(=S)Nc1ccc(S(N)(=O)=O)cc1 | -2 | 2 | 2 | 83* | -1 | 4 | 36*
NC(=O)CSc1nc2cc(S(=O)(=O)N3CCOCC3)ccc2o1 | -1 | -5 | 5 | 56* | 7 | -3 | 1
CC(CNC(=O)CN1C(=O)NC2(CCCCC2)C1=O)c1ccccc1 (stereo not drawn) | -1 | 17 | 3 | 2 | -5 | 5 | nt
Cc1ccccc1NC(=O)C1Cc2ccccc2CN1C(=O)c1ccco1 (stereo not drawn) | 1 | 3 | -5 | 2 | -5 | 5 | nt
CN1CCN(C(=S)c2ccc([N+](=O)[O-])cc2)CC1 | 1 | -24 | -2 | 80* | -7 | -3 | 34
CC(=NNC(=S)N1CC2CCC(CC2)C1)c1cccc(C)n1 | 2 | -2 | 0 | 59* | -2 | 2 | +
OCCN1CCN(C(=S)c2ccc(Cl)c(Cl)c2)CC1 | 0 | 3 | -2 | 90* | -6 | 0 | 60*
CSc1ccc(C(=S)N2CCN(C)CC2)cc1 | -1 | -1 | -5 | 73* | -6 | 5 | 26
CN1CCN(C(=S)c2ccc(N(C)C)cc2)CC1 | 0 | -1 | 0 | 83* | -2 | 5 | 27
Cc1ccc(C(=O)N/C(=C\c2ccccc2)C(=O)OCc2ccccc2)cc1 | 2 | 0 | -6 | 60* | -11 | 2 | 18
CC(C)(C)C#CCn1c(/C=[N+](\[O-])C2CCCCC2)nc2ccccc21 | 0 | -3 | 0 | 2 | -8 | 2 | nt
COc1cc(/C=C2\C(=O)NN(c3ccccc3)C2=O)cc([N+](=O)[O-])c1O | 5 | -5 | 29 | 7 | 13 | 6 | nt
Cc1cccc(C)c1NC(=O)CN1C(=O)CCSc2ccc(S(=O)(=O)N3CCCC3)cc21 | 1 | 0 | -3 | 1 | -5 | 1 | nt
CN1CCN(C(=S)C(=O)Nc2ccccc2)CC1 | 0 | 0 | -2 | 41* | -2 | 6 | 23
Cc1ccc(NC(=O)C(C)Sc2nnc3ccccn23)cc1 (stereo not drawn) | 0 | -1 | -1 | -1 | 2 | -1 | nt
CCN1CCN(C(=S)c2ccc(Br)cc2)CC1 | 0 | -2 | -1 | 88* | -4 | -6 | 45*
Fc1ccc(-n2c(=S)[nH]c3cccnc32)cc1 | 1 | 1 | 5 | 65* | -4 | 3 | 17
CC(C)CCn1c(N)c(S(=O)(=O)c2cccs2)c2nc3ccccc3nc21 | 4 | 6 | -27 | 2 | 3 | 4 | nt
CCCCC1(C)OC(=O)C(=Cc2ccc(SC)cc2)C(=O)O1 (stereo not drawn) | 0 | 4 | 6 | -1 | 3 | 0 | nt
CC(C)CN(C(=O)CN(C)CC(=O)Nc1ccc(Cl)c(C(F)(F)F)c1)c1c(N)n(CC(C)C)c(=O)[nH]c1=O | 0 | 1 | -4 | 0 | 1 | -5 | nt
CN1CCN(C(=S)c2ccc(Br)cc2)CC1 | 1 | 0 | 0 | 80* | -1 | 0 | 43*
SMILES | LMPTP inh | SUMO1 PPI mod | DNMT1 block | STEP inh | Scp-1 inhibitor | CSN inh | STEP conf
C[N+]1(C)CCC(=C(c2ccccc2)c2ccccc2)CC1 | 1 | 1 | 1 | 0 | -14 | -5 | nt
CCOC(=O)C(C(=O)N(C)Cc1ccccc1)C1CCCCC1 (stereo not drawn) | -1 | 3 | 2 | 0 | 4 | 3 | nt
Cc1ccc(NC(=O)Cn2cncc2-c2ccc([N+](=O)[O-])cc2)cc1C | 32 | -6 | 50 | 48* | 49 | 4 | 14
NC(=O)c1nsc(C(=O)N(c2cccc(F)c2)C(C(=O)NCC2CCCO2)c2ccc3ncccc3c2)c1N (stereo not drawn) | 2 | -13 | -2 | 2 | 4 | 1 | nt
Cc1ccc(NC(=O)COC(=O)c2oc3ccccc3c2C)cc1S(=O)(=O)N1CCOCC1 | 2 | 5 | -8 | 2 | -15 | 1 | nt
COc1ccc(N2CCN(c3nc4c(C)cccn4c(=O)c3C=C(C#N)C#N)CC2)cc1 | 2 | 2 | 0 | 63* | -9 | -4 | 6
CC1(C)Cc2c(sc(N)c2C#N)C(C)(C)N1 | 1 | 4 | -5 | 44* | -3 | -2 | 28
Cc1ccc2nc(N3C(=O)C(O)=C(C(=O)c4ccc(C)o4)C3c3ccco3)sc2c1 (stereo not drawn) | 10 | -5 | 36 | 5 | 4 | 19 | nt
Cc1cc2nc(/C=C/c3nc4cc(C)c(C)cc4[nH]3)[nH]c2cc1C | 39 | -1 | 27 | 46* | -4 | 5 | 19
CCOc1ccc(N2C(=O)c3cccnc3C2Nc2ccc(F)cc2)cc1 (stereo not drawn) | -1 | 1 | -6 | 52* | -4 | 2 | 26
S=C1NC2=C(CCCC2=C2SCCS2)C(c2ccccc2)N1 (stereo not drawn) | 0 | -14 | -4 | 70* | 1 | -2 | 60*
CCOC(=O)c1[nH]c(C(=O)O)c(OC(=O)CC)c1C | -3 | 0 | 3 | -5 | 1 | 2 | nt
COCCN(C(=S)Nc1c(C)cc(C)cc1C)C(C)c1cccnc1 (stereo not drawn) | 1 | 2 | -2 | 50* | -7 | -3 | 21*
Cc1ccc(C)c(C(O)c2ncc(-c3cccc(F)c3)[nH]2)c1 (stereo not drawn) | 0 | -2 | 1 | 0 | nt | 1 | nt
CCn1cc(CN2CCC(n3nccc3NC(=O)c3ccccc3C)CC2)c(C)n1 | -1 | 0 | 1 | -4 | -5 | 1 | nt
S=c1nc[nH]c2c1ncn2-c1ccc(Cl)cc1 | 1 | 5 | 7 | 86* | 5 | -1 | 38*
Cc1ccc(-c2nnn(CC(=O)Nc3ccc(S(=O)(=O)N4CCC(C)CC4)cc3)n2)cc1 | 1 | -1 | 48 | 2 | -11 | -1 | nt
O=C(NCCc1nccs1)C1CCC(=O)N(Cc2cccc(C(F)(F)F)c2)C1 (stereo not drawn) | 0 | 2 | 1 | -2 | -2 | -2 | nt
CCOc1ccc(OCC)c(S(=O)(=O)n2ccnc2C)c1 | -2 | -1 | 6 | -2 | 6 | 1 | nt
